Legend:
CYP isozymes = experiment: metabolism in human hepatocytes and heterologously expressed CYP isozymes; assay type: in vitro ADME
p-S6 = p-S6 immunohistochemistry in pre- and post-treatment tumor biopsies; assay type: in vivo, human; details: 50 mg BD, post-treatment vs pre-treatment, mean H score
Summary of the method: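 Paired tumor biopsies taken before treatment and on days 8-15 of continuous oral twice-daily dosing, in a subset of expansion-cohort patients with advanced solid tumors. Patients fasted (water allowed) 2 h before and 1 h after each dose. Markers were scored by immunohistochemistry on post-treatment versus pre-treatment samples.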

CNC(=O)c1cccc(-c2ccc3c(N4CCOC[C@@H]4C)nc(N4CCOC[C@@H]4C)nc3n2)c1 [AZD2014]
metabolising CYP isozymes (CYP isozymes): primarily metabolised by CYP 3A5 and 2C8 with some contribution from 3A4 | evaluable paired biopsy samples with a reduction of p-S6 levels (p-S6): 8/8
